Compound activity deposited in PubChem BioAssay by several laboratories.
XBP1 UPR activ: activators of adaptive XBP1 UPR arm, primary screen, cell-based, CHO-XBP1 luciferase reporter, luminescence, uHTS; IRE1-XBP1 UPR activation; percent of tunicamycin response, DMSO as zero; activation, % at 20 µM; hit rate 0.33% among 330,000; AID 463104, 2010;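 active = versus positive control, 20 µM dose yields 30% or more activation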;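 note: 100% = tunicamycin at 10 µg/mL and 0% = DMSO only wells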
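Assay system: CHO-XBP1 luciferase reporter cells; Schedule: 6 h treatment, 37 °C; Detection: glow luminescence from Steady-Glo reagent; Benchmarks: high control tunicamycin 10 µg/mL final, low control DMSO vehicle only.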
Bfl-1 A1 inh: caspase 3/7 activation in MEF A1-2A-BIM cells, primary screen, A1 inhibitor project, cell-based, luminescence, HTS. Caspase-Glo 3/7 luminescence, 3 h; percent of clofoctol response, vehicle zero. caspase activation, % (concentration not given with the values). hit rate 0.066% among 330,000;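 active = over half of replicate activation scores above 10%, or exactly half above 10 with the replicate mean above 10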
MC4R ag barr: MC4R agonists recruiting beta-arrestin, primary screen, cell-based, luminescence, agonist arm of biased-ligand search; Melanocortin receptor 4 (Homo sapiens), P32245; activation, % at 8.9 µM; hit rate 0.98% among 360,000; U2OS MC4R beta-arrestin complementation; percent of melanotan II response, DMSO zero;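 active = activation above a per-plate cutoff, the mean activation of sample wells on that plate plus 3 SD, cut at about 8% in these data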
Target sequence (P32245 whole entry, looked up): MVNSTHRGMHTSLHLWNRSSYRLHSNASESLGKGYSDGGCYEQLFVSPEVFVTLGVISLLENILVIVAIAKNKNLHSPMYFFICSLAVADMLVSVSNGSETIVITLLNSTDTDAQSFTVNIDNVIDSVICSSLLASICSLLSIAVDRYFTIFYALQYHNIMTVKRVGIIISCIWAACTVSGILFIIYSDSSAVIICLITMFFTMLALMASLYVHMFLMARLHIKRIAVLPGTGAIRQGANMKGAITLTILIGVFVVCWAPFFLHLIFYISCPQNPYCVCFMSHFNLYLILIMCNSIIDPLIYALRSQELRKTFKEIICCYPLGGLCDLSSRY
MC4R antag cAMP: MC4R antagonists of cAMP signaling, primary screen, cell-based, TR-FRET, antagonist arm of biased-ligand search; MC4R-expressing cells, MTII-stimulated cAMP, LANCE TR-FRET; Melanocortin receptor 4 (Homo sapiens), P32245; AID 540295, 2011; hit rate 0.48% among 360,000; inhibition, % at 6.5 µM;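 active = inhibition above its plate's cutoff, the mean of tested wells on that plate plus 3 SD, cut at about 29% in these data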;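 note: 0% = Melanotan II alone and 100% = Melanotan II plus saturating MCL0020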
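Material: human MC4R-expressing U2OS cells. Probe or stimulus: Melanotan II challenge. Dosing: 6.5 µM single dose. Times: 30-min compound, 1-h challenge, 1-h detection, room temperature. Technique: TR-FRET with Eu-cAMP and labeled anti-cAMP, 671 nm. Replication: singlicate.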
UPR CHOP act: activators of apoptotic CHOP UPR arm, primary screen, cell-based, CHO-CHOP luciferase reporter, luminescence, uHTS. UPR activation; percent of tunicamycin response over DMSO baseline. hit rate 0.34% among 330,000. activation, % at 10 µM;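 active = at 10 µM dose, activation of 40% or more, normalized to positive control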;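 note: 100% = tunicamycin at 10 µg/mL and 0% = DMSO alone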
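assay system = CHO CHOP reporter cells | amount = 500 CHO-CHOP cells per well | buffer or medium = F12 with 10% FBS | incubation = 16-18 h cell attachment, then 6 h compound exposure, 37 °C | detection = luminescence read with Steady-Glo | read-out = percent activation relative to tunicamycin control | controls = tunicamycin high control, DMSO low control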
MC4R barr conf: MC4R beta-arrestin agonists, retest, confirmation, cell-based, luminescence, U2OS | shares compounds with MC4R ag barr | U2OS MC4R beta-arrestin recruitment; scaled DMSO 0%, Melanotan II 100% | activation, % at 8.9 µM | hit rate 31% among 2,400 | AID 602192, 2012;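 active = mean activation across replicates above the hit cutoff set in the earlier primary screen, cut at about 8% in these data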
MOR-DOR barr ag: agonists of MOR-DOR heterodimerization, counter-screen for MC4R biased agonist project, cell-based, luminescence; shares compounds with MC4R ag barr; U2OS PathHunter beta-arrestin, beta-gal luminescence; percent of deltorphin B response, DMSO zero; activation, % at 9.2 µM; hit rate 5.8% among 2,400; AID 602194, 2012;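 active = mean activation across replicates exceeds the hit threshold derived in the earlier primary screen, cut at about 18% in these data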;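 note: 100% = deltorphin B at 0.9 µM final and 0% = DMSO alone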
Active calls of the source: *; · = no result shown. Sampled rows, rich in hits. Any-hit rate of the full collection: about 2%.

SMILES	XBP1 UPR activ	Bfl-1 A1 inh	MC4R ag barr	MC4R antag cAMP	UPR CHOP act	MC4R barr conf	MOR-DOR barr ag
Cc1cc(OCC(=O)N2C[C@H]3C[C@@H](C2)c2cccc(=O)n2C3)c2c(C)cc(=O)oc2c1	-0.7	1.4	-0.5	7.9	-2.2	·	·
CCN(CC)c1ccc(N=Cc2c(O)n(Cc3ccco3)c(=O)[nH]c2=O)cc1	11.9	-0.5	11.3*	12.6	2.8	-0.7	4.7
CC(C)(C)c1cc(OC(=O)Cc2ccccc2)ccc1O	-4.1	-0.1	10.4*	2.6	0.2	6.3	13.6
Nc1ccc(C2(c3ccc(N)cc3)c3ccccc3-c3ccccc32)cc1	-0.7	-0.2	70.3*	-4.3	1.1	44.9*	15.0
CC(C)CCNC(=O)c1c(N)n(Cc2ccc3c(c2)OCO3)c2nc3ccccc3nc12	4.7	-0.4	13.4*	-4.1	0.9	8.4*	4.1
CCn1c(O)c(C=Nc2ccc(S(N)(=O)=O)cc2)c(=O)n(CC)c1=S	-1.2	0.5	-1.6	14.2	4.6	·	·
Fc1ccc(NC(=S)N2Cc3ccccc3-n3nncc3C2)cc1	·	·	0.6	-0.3	·	·	·
CC(C)(C)N1CC(C(=O)c2ccccc2)C1c1ccccc1 (stereo not given)	·	·	-0.8	-3.7	·	·	·
Cc1ccccc1CCNCc1cc2cccc(C)c2[nH]c1=O	-2.3	0.9	1.6	-4.8	0.4	·	·
COC(=O)C1=C(c2ccc(Cl)c(C(F)(F)F)c2)C[C@@H]2CC[C@H]1N2C(=O)NC1CCCCC1	1.2	0.7	1.7	12.1	2.6	·	·
O=P(NC(c1ccccc1)c1ccccc1)(Oc1ccccc1)Oc1ccccc1	-1.4	0.3	11.3*	1.1	-1.2	-0.4	8.4
Cc1ccc(-[n+]2c(Cc3nn(-c4ccccc4)c(C)[n+]3-c3ccc(C)cc3)nn(-c3ccccc3)c2C)cc1	·	·	-1.6	-0.7	·	·	·
COc1ccccc1OP(=O)(Nc1ccc(Br)cc1)Oc1ccccc1OC	-3.1	0.5	18.2*	5.4	0.5	-1.4	7.6
CC(C)CNC(=O)c1c(N)n(Cc2ccc3c(c2)OCO3)c2nc3ccccc3nc12	5.2	-0.8	10.7*	-3.5	3.1	9.2*	3.6
Cc1ccc(OCCn2cccc2/C=C2/C(=O)NC(=O)N(Cc3ccco3)C2=O)cc1	-1.5	-1.4	-2.2	3.5	1.6	·	·
CC1CCC(C(C)C)C(OC(=O)Cn2c(COc3ccccc3)[n+](C)c3ccccc32)C1 (stereo not given)	22.7	0.7	28.7*	-11.3	2.1	10.1*	8.0
